According to ChEMBL document CHEMBL4513216, “Probing the Open Global Health Chemical Diversity Library for Multistage-Active Starting Points for Next-Generation Antimalarials” (ACS Infect Dis, 2020):

Experiment: Toxicity liver stage against HepG2, at 10uM
Format: cell-based
Design: test concentration 10 uM, cell line HepG2-A16-CD81EGFP
Settings: human, HepG2-A16-CD81EGFP cells; read-out: INHIBITION
In short: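 Uninfected HepG2-A16-CD81EGFP cells, 3 × 10^3 per well, 1536-well, plated on prespotted compound at 10 μM final, parasite-free screening media added to match infected plates; puromycin 10 μM positive, DMSO 0.5% negative; run in parallel with 48 h PbLuc assay at 37 °C, 5% CO2; viability by CellTiter-Glo luminescence, normalized to controls.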

Structure (SMILES) | cytotoxicity at 10 µM [%]
Fc1ccc(CN2CCOC[C@H](Oc3cccnc3)C2)cc1 | 7.35
COCC(=O)N1CCN(C(C)=O)C[C@@H]1C(=O)OC | 2.43
CCCNC(=O)C1CCCN(c2ccc3nncn3n2)C1 (centres undefined) | 10.7
O=C(O)CCn1ccc(=O)c2cc(F)ccc21 | 1.09
CCCNC(=O)CSc1nnc2[nH]c(=O)c3c(n12)CCCC3 | -83.3
CCOc1ccc(S(=O)(=O)NCCCc2ccc(N(C)C)cc2)cc1C | 0.279
O=C(Nc1cccc(OC(F)F)c1)C1CN(S(=O)(=O)C2CC2)C1 | 0.696
O=S(=O)(NCCC(O)c1cccs1)c1c(F)cccc1F (centres undefined) | -0.00815
CN(C)C(=O)c1ccc2ccc(N3CCN(CC4CC4)CC3)n2c1 | 4.14
CN(C)C(=O)c1cc2c(nc1NCC1CC1)CCN(CC1CC1)CC2 | 7.54
O=C(COc1coc(CN2CCCCC2)cc1=O)c1ccc(Cl)cc1 | 3.13
Cc1ccc(S(=O)(=O)NC2CNC(=O)C2)cc1C (centres undefined) | -21.1
O=C1CCSCC(C(=O)N2CCCC2)N1 (centres undefined) | -9.83
O=C1CCSCC(C(=O)N2CCN(C3CCCCC3)CC2)N1 (centres undefined) | -18.7
O=C(c1ccsc1)N1CCc2c(CNc3ncccn3)n[nH]c2C1 | -16.7
Cc1nc2c(N3CCN(Cc4ccccc4)CC3)nc(N)nc2n1C | 5.61
CCN(Cc1c(C)nn(CC)c1C)S(=O)(=O)c1cnn(C)c1C | 9.65
CN(C)S(=O)(=O)N1CCCCCC1c1cc(-c2ccc(F)cc2)no1 (centres undefined) | 10.6
COc1ccccc1CN1CCC(c2nccc(C)n2)C1 (centres undefined) | 3.44
COc1ccc(CN2CC[C@H](NC(C)=O)[C@@H](O)CC2)c(F)c1 | -11.1
CC(=O)N1CCCC1c1cccc(Cc2ccccc2Cl)n1 (centres undefined) | 1.58
CC(C)n1ccnc1CN1CCOC(C)(C(=O)N2CCOCC2)C1 (centres undefined) | -8.58

Structure (SMILES) | cytotoxicity at 10 µM [%]
Oc1nc(N2CCOCC2)nc2c1CCN(Cc1ccc(F)cc1)CC2 | -4.14
O=C(N[C@@H]1CCC[C@@H](n2ccnc2)[C@@H]1O)c1ccc2c(c1)CCCC2 | -11.3
CS(=O)(=O)N1Cc2ccccc2CC2(CCN(Cc3ccncc3)C2)C1 (centres undefined) | 4.59
COc1ccccc1/C=C/CNCC1CCc2nncn2C1 (centres undefined) | 3.91
N#CC1(NC(=O)COc2cc(Cl)cc(Cl)c2)CCSC1 (centres undefined) | 7.95
O=C(NCC1CCS(=O)(=O)C1)N(Cc1ccco1)C1CC1 (centres undefined) | -136
CC(C)c1nn(C)c(Cl)c1CNCCn1cccn1 | -9.11
COC(=O)CC1CCCCN1CC(=O)NCCc1ccc(F)cc1 (centres undefined) | -8.61
COCCN(Cc1ccccn1)C(=O)Nc1cccnc1N1CCCC1 | 4.03
COc1ccc(OC)c(CCNC(=O)CCC2CCCO2)c1 (centres undefined) | 2.34
Cc1ccnc(C(NC(=O)c2oc(C)nc2C)C2CC2)n1 (centres undefined) | -0.392
O=c1oc(-c2ccccc2)nn1CN1CCC(N2CCCCC2)CC1 | 6.64
CCN(Cc1ccccc1)C(=O)CN1CCCCC1Cn1cncn1 (centres undefined) | 7.15
O=C(CN1CCCC1COc1ccccc1)NCc1ccccn1 (centres undefined) | -0.764
CC(CN1CCCC1=O)NC(=O)c1cc(Cl)c2c(c1)OCO2 (centres undefined) | -10.4
CC(C)c1cnc(CN(C)C2CCN(CCS(C)(=O)=O)C2)o1 (centres undefined) | 0.528
CCC1(CNC(=O)NC(c2nnc3n2CCC3)C(C)C)CCC1 (centres undefined) | 0.864
Cc1cc(F)ccc1-n1cc(O)c(C(N)=O)n1 | -9.55
COc1ccc(N(C(=O)c2ccc(C)nc2)C(C)C)cc1F | -3.17
CC(CC#N)N(C)Cc1ccccc1Cl (centres undefined) | -8.67
CC(C)OCCC(=O)Nc1cc(C(=O)N(C)C(C)C)ccc1Cl | -3.79
CC(=O)N(Cc1ccc(NCc2cnn(C(C)(C)C)c2)cc1)C(C)C | -3.44

Structure (SMILES) | cytotoxicity at 10 µM [%]
CCC(CC)n1ncc(C(=O)NS(=O)(=O)c2ccsc2)c1C | -3.01
CCC(CC)CNCC1(S(C)(=O)=O)CCOCC1 | 0.354
Cc1nccn1-c1ccc(CNC(=O)c2ccc(O)nc2)cn1 | 1.75
Cn1cccc(NC(=O)N2CCC(COCc3ccccc3)C2)c1=O (centres undefined) | 3.67
O=C(NCCc1nnc2n1CCC2)N1CCC2(CCCCC2)C1 | 14.7
FC(F)(F)c1cccc(C2(CNCc3ccncc3)CCOCC2)c1 | -6.98
O=C(c1cccc(NCCO)c1)N1CCOCC1 | -11
Cc1noc([C@]23COC[C@H]2CN(C(=O)Cc2ccsc2)C3)n1 | -95.9
CCOCC(=O)N1CCC2(CC1)CC(c1ccccc1)CO2 (centres undefined) | -113
O=C(Cc1ccco1)N1C[C@H]2CCC[C@@]2(COCc2cccnc2)C1 | -115
COCCNC(=O)[C@H]1CO[C@H]2CCN(Cc3cccs3)C[C@H]2C1 | -108
O=C(c1ccoc1)N1CC[C@@H]2O[C@@H](COCC3CCOCC3)CC[C@@H]21 | -76.2
CC(C)NC(=O)N1CCC2(COCc3cnc(-c4cccnc4)nc32)C1 (centres undefined) | 1.77
COc1cc(-c2cc(=O)[nH]cn2)cc(OC)c1OC | -12.5
O=C(CNCc1ccccc1Cn1cccn1)Nc1cnccn1 | 8.11
Cc1cc(N2CCC3(CCCN(CCO)C3=O)C2)nc(C)c1C#N (centres undefined) | 7.41
Cc1nc(CC(=O)N2CCCC2c2nc(-c3ccccc3)no2)cs1 (centres undefined) | 7.01
Cc1cccc(CN2CCN(C(=O)N(C)C)[C@@H]3CS(=O)(=O)C[C@@H]32)n1 | 0.00559
CCc1oc(C(=O)N(C)Cc2ccncc2)cc1CN(CC)CC | -1.81
Cn1cc(CN(CC2(O)CCNC2)C2CCCCC2)cn1 (centres undefined) | 17.8
CC(C)c1nc(CCN(C)c2nccc(N3CCCC(O)C3)n2)no1 (centres undefined) | -12
CSCCCN1CC[C@@]2(O)CCN(c3ncccn3)C[C@H]2C1 | -4.53

Structure (SMILES) | cytotoxicity at 10 µM [%]
NCc1cn(CC2CCCN(C(=O)NCCc3ccc(F)cc3)C2)nn1 (centres undefined) | 17.2
CCn1c(C2CCCNC2)nn(Cc2ccc(C(=O)NC)o2)c1=O (centres undefined) | 8.25
Cc1nccn1-c1ccc(N2CCC(NC(C)CC(C)C)CC2)cc1 (centres undefined) | 1.71
COc1cccc2c1OCCCN(c1nc3c(c(=O)[nH]1)CCNCC3)C2 | -5.24
CCNc1ncc(C(=O)NCc2ccc(F)c(C(F)(F)F)c2)cn1 | -5.96
CCc1ccccc1OC1CN(C(=O)c2ccsc2)C1 | 7.46
COc1ccc(-c2n[nH]cc2CN(C)CCC2CCOCC2)cc1F | -6.57
CCN(CC)S(=O)(=O)c1ccc(NC(=O)C(C)(C)C)cc1 | 9.22
COCc1nc(CNC2CCSC2)no1 (centres undefined) | -1.37
C=Cc1cccc(CN2CCCn3nc(CNS(C)(=O)=O)cc3C2)c1 | 3.15
c1csc(CN2CCCN(c3ncnc4[nH]ccc34)CC2)c1 | 5.51
Cc1ccc(N2CCN(C(=O)CCc3n[nH]c(C)c3C)CC2=O)cc1 | 4.78
O=C1NCC2(CCCN(C(=O)c3ccc4c(c3)CCCO4)CC2)O1 (centres undefined) | -19.7
CCNC(=O)CCN1CCC(c2cc(N3CCOCC3)nc(C)n2)CC1 | -10.8
Cc1ccc2c(c1)c(CNC(=O)C1CC(=O)N(C3CCCC3)C1)nn2C (centres undefined) | -19.9
Cc1cc(C)n(CC(=O)N(C)Cc2csc(-c3cccs3)n2)c(=O)n1 | 32.2
COc1cccc(N2CCN(Cc3ccc(NC(C)=O)cc3)CC2=O)c1 | -15.4
CCOCn1cc(NC(=O)C2CCN(S(C)(=O)=O)CC2)cn1 | -10.7
CS(=O)(=O)N1CCC(O)(Cn2c(C3CC3)nc3ccccc3c2=O)CC1 | 3.06
CC(C)(C)OC(=O)N1CCN(C(=O)CCn2cccn2)CC1 | -14.6
CC(C)n1cc(CN2CCCN(C(=O)C(C)n3cccn3)CC2)cn1 (centres undefined) | -17.9
Cc1nn(C)c(Cl)c1C1CCCN1C(=O)c1ccncc1 (centres undefined) | -11.2

Structure (SMILES) | cytotoxicity at 10 µM [%]
CN1CCN(c2cc(CNC(=O)c3ccc(Cl)o3)ccn2)CC1 | -9.69
CN(C)c1ccc(C(=O)N2CCCC(n3cccn3)C2)cn1 (centres undefined) | -11.5
Cc1cnc(CNC(=O)N(CCCO)C2CCc3ccccc32)s1 (centres undefined) | -17.2
CCCOc1cc(C)ccc1NC(=O)N(C)Cc1cnn(C)c1 | -11.1
NC(=O)N1CCC(C(=O)NCc2nncn2-c2ccccc2)CC1 | -18.7
Cc1nc(C)n(C2CCCN(C(=O)c3ncoc3C(C)C)C2)n1 (centres undefined) | -17
Cc1cnn(CCC(=O)N2CCCC(c3nc(C)no3)C2)c1 (centres undefined) | -1.59
Fc1cnc(N2CCO[C@H]3[C@H](OCC4CCOCC4)CC[C@@H]32)nc1 | 10.7
O=C([C@@H]1CCO[C@@H]2CCN(Cc3ccsc3)C[C@@H]21)N1CCCC1 | -81.4
Cc1cccc(CN2C(=O)C[C@H]3[C@@H]2CCN3Cc2ccccn2)n1 | 6.97
CCN1CCC2(CCN(Cc3ccc(OC)cc3)CC2)C1=O | -0.0368
Cc1nc(N2CCOCC2)nc2c1CCN(Cc1nccn1C)CC2 | -125
Cn1nccc1-c1nnn2c1COC(CNCc1nccs1)C2 (centres undefined) | -1.07
O=C(NC1CC1)[C@H]1C[C@H]2OCC[C@H]2N(Cc2ccc3ccccc3n2)C1 | -62.6
CN(C)[C@@H]1CCN(C(=O)c2ccsc2)[C@H]1Cc1cccnc1 | -66.7
CN(C[C@@H]1CCC[C@@H]2CN(c3ncccn3)C[C@@H]21)C1CC1 | 5.18
CC(=O)N1CC(=O)N(c2ccccc2)CC12CCN(Cc1ccoc1)C2 (centres undefined) | -1.51
CS(=O)(=O)N1CC[C@H]2OCC[C@@]2(C(=O)NCCc2ccccn2)C1 | -101
CS(=O)(=O)NC[C@]12COC[C@H]1CN(Cc1ccc3c(c1)OCO3)C2 | -106
CC(C)NCC1(COc2ccccc2)C[C@@H](O)[C@@H](O)C1 (some centres undefined) | 0.67
CC(=O)N1C[C@H]2CC[C@@H](C1)N(S(=O)(=O)c1ccc(C#N)cc1Cl)C2 | 1.33
